hERG protect: compounds protecting human hERG from proarrhythmic drug block. Q12809. 310,000 compounds, 0.51% hits. CHO-hERG, FluxOR thallium flux, dofetilide IC70 present. activation (rescue from dofetilide block), less the hit threshold, % at 10 µM;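 active = activation above the mean of controls blocked by dofetilide plus 5 SD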;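 also: thallium influx through hERG after potassium depolarization seen as dye fluorescence rise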
KCNQ1 pot: potentiators or activators of human KCNQ1 potassium channel. P51787. CHO-K1 KCNQ1, thallium flux FluxOR fluorescence; active compounds read high. B-score at 10 µM. 310,000 compounds, 0.35% hits. AID 2648;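 active = fluorescence ratio B-score, a plate-corrected score, at least three library SD, with initial intensity B-score within 5 SD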
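System: CHO-K1 cells stably expressing KCNQ1 / Medium: assay buffer for compound exposure, DMSO matched across wells / Reagent: thallium- and potassium-containing depolarizing buffer / Compound: one concentration, matched DMSO / Incubation: 20 min compound pretreatment at room temperature / Measured by: kinetic FluxOR fluorescence, 10 s baseline plus 110 s post-stimulus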
KCNK3 block: human KCNK3 channel inhibition, primary screen; O14649; CHO-KCNK3 thallium flux, FluxOR fluorescence; active compounds read low; B-score at 10 µM; 340,000 compounds, 0.84% hits; AID 602410;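 active = B-score under library mean minus 4 SD, starting fluorescence ratio at most library mean plus 5 SD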;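 also: more negative B-score means stronger inhibition of thallium flux through KCNK3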
Kir21 inh: blocks the mouse Kir2.1 inward-rectifier potassium channel | HEK293-Kir2.1, FluxOR thallium flux fluorescence; active compounds read low | B-score at 10 µM | 310,000 compounds, 0.85% hits | AID 1672;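 active = fluorescence ratio B-score at or below minus 3 SD of library scores, with starting-brightness B-score within 2 SD, cut at about -4.2 in these data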;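 also: channel flux triggered by added potassium and thallium sulfate stimulus; B-score of peak minus minimum fluorescence over baseline after thallium stimulus; more negative B-score means stronger Kir2.1 block with less thallium influx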
KCNK9 inh-1: blocks the human KCNK9 two-pore domain potassium channel; HEK293 KCNK9, FluxOR thallium flux fluorescence; active compounds read low; B-score at 10 µM; 310,000 compounds, 1.2% hits; Q9NPC2;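 active = ratio B-score over 3 SD below the library mean, with starting fluorescence within 5 SD of its mean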;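 also: negative B-score means less thallium flux so channel inhibition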
Target sequence (Q9NPC2 whole entry, looked up, the tested form may be a part): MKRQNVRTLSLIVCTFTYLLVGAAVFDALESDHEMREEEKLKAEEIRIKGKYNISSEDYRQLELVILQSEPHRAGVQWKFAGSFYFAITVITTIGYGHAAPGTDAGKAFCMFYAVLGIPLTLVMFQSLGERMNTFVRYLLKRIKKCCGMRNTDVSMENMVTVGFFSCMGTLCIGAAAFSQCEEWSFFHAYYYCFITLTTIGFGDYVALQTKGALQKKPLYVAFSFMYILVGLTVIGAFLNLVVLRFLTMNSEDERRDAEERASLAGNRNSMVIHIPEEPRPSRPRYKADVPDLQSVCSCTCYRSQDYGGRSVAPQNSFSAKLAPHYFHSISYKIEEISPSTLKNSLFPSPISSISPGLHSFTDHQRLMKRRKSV
KCNQ1 inh: human KCNQ1 channel inhibition; 310,000 compounds, 1.3% hits; P51787; CHO-K1 KCNQ1, FluxOR thallium flux fluorescence; active compounds read high; B-score at 10 µM;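 active = compounds whose thallium flux B-score, printed positive for inhibition, exceeds three library SD while starting fluorescence stays within three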;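 also: channel opened by potassium depolarization with thallium stimulus after 20 min compound exposure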
hERG inh: blocks human hERG, in counter-screen for Kir2.1 inhibitors. shares compounds with Kir21 inh. hERG-expressing cells, thallium flux. inhibition, % at 10 µM. 320 compounds, 20% hits. AID 2236;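 also: host cells are CHO cells stably expressing hERG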
KCNK9 inh-2: tests whether Kir2.1 inhibitors also affect human KCNK9; shares compounds with Kir21 inh; KCNK9-expressing cells, ion flux inhibition; inhibition, % at 10 µM; 320 compounds, 5% hits; AID 2329
Kir21 ephys inh: inhibitors of mouse Kir2.1 potassium channel. Kir2.1 cells, automated patch-clamp current inhibition. AID 463252. 320 compounds, 71% hits. inhibition, % at 25 µM. shares compounds with Kir21 inh
Of the large screens only hits and unclear results are named; the others gave an inactive call (follow-up assays come after a bar, where shown). Rows were chosen to be rich in hits. Some 3.8% of all compounds tested hit in one or more screens of this group. Unless noted, no rule for the calls is given here.

Cc1ccc(O)c(CNCCNCc2cc(C)ccc2O)c1	Kir21 inh -6.1 | hERG inh inactive | KCNK9 inh-2 inactive | Kir21 ephys inh 51%
O=C(c1ccccn1)N1CCCC(N2CCN(c3ccc(F)cc3)CC2)C1 (stereo not given)	none
CC1=CC(C)(C)N(C(=O)CSc2nnc(C)s2)c2ccc(C)cc21	Kir21 inh -7.1 | hERG inh inactive | KCNK9 inh-2 inactive | Kir21 ephys inh 8.3%
CC(C)(C)C(=O)N1CCN(c2ncnc3scc(-c4ccccc4)c23)CC1	none
CC(CCc1ccccc1)NC(=O)CSc1ccccn1 (stereo not given)	none
CCCCc1ccc(/C(C)=N/Nc2cc(N3CCOCC3)nc(C)n2)cc1	none
COC(=O)C1CCN(C(=O)C2CCN(C(=O)[C@@H](NS(=O)(=O)c3ccc(C)cc3)C(C)C)CC2)CC1	none
Oc1ccc(Nc2nc(N3CCCC3)c3ccccc3n2)cc1	Kir21 inh -7.5 | hERG inh 64% | KCNK9 inh-2 inactive | Kir21 ephys inh inactive
O=C(NNc1cccc(Cl)c1)c1cccnc1Cl	none
Cc1cc(C)cc(NC(=O)c2c(C)nc3ccccn23)c1	none
O=C(CCNC(=O)c1ccc(Cl)cc1)NCc1ccco1	none (no result: hERG protect, KCNQ1 pot, Kir21 inh, KCNK9 inh-1, KCNQ1 inh)
O=C(c1ccco1)N1CCC(c2nc(-c3ccccc3Cl)no2)CC1	none
CC1CN(C(=O)CCC(=O)NCCCN2CCN(Cc3ccccc3)CC2)c2cc(Cl)ccc2O1 (stereo not given)	Kir21 inh -6.3 | hERG inh 64% | KCNK9 inh-2 inactive | Kir21 ephys inh 9.3%
CC(C)NC(=O)c1nc2c(nnn2Cc2cccc(Cl)c2)c(=O)[nH]1	none
CCOc1cc(S(=O)(=O)NCc2ccc3c(c2)OCO3)c(C)cc1C	Kir21 inh -6.6 | hERG inh inactive | KCNK9 inh-2 inactive | Kir21 ephys inh 10%
Cc1cc(C)nc(SCCCNCc2ccc(Br)cc2)n1	Kir21 inh -7.1 | hERG inh inactive | KCNK9 inh-2 inactive | Kir21 ephys inh 44%
CCOc1ccc(Nc2nc(N)c3ccccc3n2)cc1	Kir21 inh -9.9 | hERG inh inactive | KCNK9 inh-2 inactive | Kir21 ephys inh 70%
O=[N+]([O-])c1cc(C(F)(F)F)ccc1Sc1nccn1Cc1ccccc1	Kir21 inh -8.5 | hERG inh inactive | KCNK9 inh-2 inactive | Kir21 ephys inh 7.0%
C=CCNCCCCOc1c(Cl)cc(C)cc1Br	Kir21 inh -9.3 | hERG inh inactive | KCNK9 inh-2 inactive | Kir21 ephys inh 48%
CN(C)CCOCCOc1ccc(Cl)cc1C(C)(C)C	Kir21 inh -6 | hERG inh 47% | KCNK9 inh-2 inactive | Kir21 ephys inh 37%
CC(C)(C)c1nc(SCC(=O)NCc2cccs2)c2ccccc2n1	none
COc1cc(NS(=O)(=O)c2ccc(Nc3nc(-c4ccccc4)cs3)cc2)nc(OC)n1	none | hERG inh inactive | KCNK9 inh-2 inactive | Kir21 ephys inh inactive
CN(CC(=O)Nc1ccccc1C(F)(F)F)C(=O)c1ccc(-c2ccc(Cl)cc2)o1	none
CCOC(=O)N1CCN(C(=O)c2ccc3c(=O)n(Cc4ccc(Cl)cc4)c(=S)[nH]c3c2)CC1	none
C=C1C[C@H](O[C@@H]2O[C@H](CO)[C@@H](O)[C@H](O)[C@H]2O)[C@@H]2[C@H](OC(=O)[C@H]2C)[C@H]2[C@H](C)[C@H](O)C[C@@H]12	none (no result: hERG protect, KCNQ1 pot, Kir21 inh, KCNK9 inh-1, KCNQ1 inh)
OCc1cc(C(O)CNCCCCCCOCCCCc2ccccc2)ccc1O (stereo not given)	Kir21 inh -5.3 | hERG inh inactive | KCNK9 inh-2 inactive | Kir21 ephys inh 23%
CC(=O)c1cc(C(=O)c2ccccc2)sc1Nc1ccccc1	none
COc1ccc(C2=CC(=O)C[C@H](COCc3ccccc3)N(C(=O)OC(C)(C)C)O2)cc1	none (no result: hERG protect, KCNQ1 pot, Kir21 inh, KCNK9 inh-1, KCNQ1 inh)
Cc1cc(Cl)ccc1OC(C)C(=O)NC(C)C1CCCO1 (stereo not given)	Kir21 inh -8.5 | hERG inh inactive | KCNK9 inh-2 inactive | Kir21 ephys inh 9.2%
Cc1ccc(NC(=O)c2cnn(-c3ccccc3)c2C)cc1	none
N#CC(c1ccc(O)cc1)c1ncc(C(F)(F)F)cc1Cl (stereo not given)	Kir21 inh -7.3 | hERG inh inactive | KCNK9 inh-2 inactive | Kir21 ephys inh 54%

Screening data (PubChem BioAssay)
